One data set deals with MDA-MB-231 cells. The data set can be described thus: Lactate dehydrogenase. Type of data set: cell-based. The following applies: MDA-MB-231, effective anticancer concentrations, 24 h. The essentials: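 MDA-MB-231 cells were seeded at 3 × 10^4 cells/well and allowed to attach, then exposed to test compound in medium with 5% FBS for 24 h at 37 °C, 5% CO2. Controls: Triton X-100 wells (maximum release) and […], in triplicate. Supernatant was incubated with NAD+/lactic acid/INT/diaphorase for 30 min at rt, and A490 was read. % cytotoxicity was calculated relative to spontaneous and maximum release.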

The test system of data set [1] is MCF-10A mammary epithelial cells. The data set can be described thus: Cytotoxicity assay. The following applies: 24 h, MTT. The data set is classed as cell-based.
A further data set deals with IGF1R (Homo sapiens, UniProt P08069). The data set can be described thus: SelectScreen kinase profiling, IGF1R. Type of data set: biochemical. The following applies: read-out: Mean % inhibition at 10 μM, IGF1R, 10 μM. The essentials: (§1)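 Test compound was screened at a single 10 μM concentration through an outsourced kinase selectivity panel (SelectScreen). Percent inhibition of each kinase was determined by time-resolved FRET assay.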

Another data set addresses ERBB2 (HER2) (Homo sapiens, UniProt P04626). The data set can be described thus: SelectScreen kinase profiling, HER2. Type of data set: biochemical. The following applies: read-out: Mean % inhibition at 10 μM, ERBB2 (HER2), 10 μM. Summed up:
as §1

Data set [2] deals with c-Met phosphorylation in MDA-MB-231 cells. The data set can be described thus: Western blot of c-Met phosphorylation in cells. Type of data set: cell-based, human. The following applies: MDA-MB-231, Western blot, 72 h.
Data set [3] has as its system p-c-Met in MDA-MB-231/GFP tumors. Nature of the data set: Western blot of p-c-Met in excised xenograft tumors. Conditions: 10 mg/kg i.p., 3X/week, vs vehicle-treated control. The data set is classed as in vivo, athymic nude mice. Summed up: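 Xenografts were MDA-MB-231/GFP cells in the mammary fat pad of female athymic nude mice, 5 per group. Test compound (i.p., 10 mg/kg, 3×/week) or vehicle (DMSO stock diluted in PBS/0.1% Tween 80) was given. At termination, tumors were excised, snap-frozen, homogenized and lysed. Lysates were immunoblotted for p-c-Met: SDS gels, PVDF, 5% BSA/TBST block, primary antibodies overnight at 4 °C, HRP secondaries, chemiluminescence.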

A further data set addresses MST1R (RON) (Homo sapiens, UniProt Q04912). The data set can be described thus: SelectScreen kinase profiling, MST1R. The data set is classed as biochemical. Conditions: read-out: Mean % inhibition at 10 μM, MST1R (RON), 10 μM. Summed up: as §1
For data set [4], the system named is MDA-MB-231/GFP tumor cells. The data set can be described thus: Breast cancer xenograft in athymic nude mice. Conditions: 10 mg/kg i.p., 3X/week, throughout the study. The data set is classed as in vivo. The essentials: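 Female athymic nude mice (5–6 weeks old) received 1 × 10^6 MDA-MB-231/GFP cells in RPMI-1640 into the mammary fat pad. At about 50 mm3 (day 10), mice were randomized, 5 per group. Test compound was dissolved as a DMSO stock, diluted in sterile PBS with 0.1% Tween 80, and given i.p. at 10 mg/kg three times weekly. Controls got the same vehicle volume. Body weight was monitored regularly.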

In a further data set the target is ABL1 (Homo sapiens, UniProt P00519). Nature of the data set: SelectScreen kinase profiling, ABL1. Type of data set: biochemical. Conditions: read-out: Mean % inhibition at 10 μM, ABL1, 10 μM. Summed up:
as §1

The test system of data set [5] is p-Akt, p-mTOR, p-FAK, paxillin, p-MAPK in MDA-MB-231 cells. The data set can be described thus: Western blot of c-Met downstream effectors in cells. The following applies: MDA-MB-231, Western blot. Type of data set: cell-based, human. Summed up:
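MDA-MB-231 cells were seeded at 5 × 10^5 per 100 mm dish, attached overnight, then treated with test compound or DMSO vehicle for 72 h in serum-reduced medium with 10 ng/ml HGF. Lysates (30 μg) were run on Tris/glycine/SDS gels and transferred to PVDF. Blots were blocked 2 h in 5% BSA/TBST, probed with primary antibodies overnight at 4 °C and HRP secondaries 1 h at rt, and detected by chemiluminescence.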
On the technique in general: In western blotting, separated proteins are transferred to a membrane and probed.

Each structure is given as a SMILES string.

Sequence of MST1R (RON) (Q04912 25-1400): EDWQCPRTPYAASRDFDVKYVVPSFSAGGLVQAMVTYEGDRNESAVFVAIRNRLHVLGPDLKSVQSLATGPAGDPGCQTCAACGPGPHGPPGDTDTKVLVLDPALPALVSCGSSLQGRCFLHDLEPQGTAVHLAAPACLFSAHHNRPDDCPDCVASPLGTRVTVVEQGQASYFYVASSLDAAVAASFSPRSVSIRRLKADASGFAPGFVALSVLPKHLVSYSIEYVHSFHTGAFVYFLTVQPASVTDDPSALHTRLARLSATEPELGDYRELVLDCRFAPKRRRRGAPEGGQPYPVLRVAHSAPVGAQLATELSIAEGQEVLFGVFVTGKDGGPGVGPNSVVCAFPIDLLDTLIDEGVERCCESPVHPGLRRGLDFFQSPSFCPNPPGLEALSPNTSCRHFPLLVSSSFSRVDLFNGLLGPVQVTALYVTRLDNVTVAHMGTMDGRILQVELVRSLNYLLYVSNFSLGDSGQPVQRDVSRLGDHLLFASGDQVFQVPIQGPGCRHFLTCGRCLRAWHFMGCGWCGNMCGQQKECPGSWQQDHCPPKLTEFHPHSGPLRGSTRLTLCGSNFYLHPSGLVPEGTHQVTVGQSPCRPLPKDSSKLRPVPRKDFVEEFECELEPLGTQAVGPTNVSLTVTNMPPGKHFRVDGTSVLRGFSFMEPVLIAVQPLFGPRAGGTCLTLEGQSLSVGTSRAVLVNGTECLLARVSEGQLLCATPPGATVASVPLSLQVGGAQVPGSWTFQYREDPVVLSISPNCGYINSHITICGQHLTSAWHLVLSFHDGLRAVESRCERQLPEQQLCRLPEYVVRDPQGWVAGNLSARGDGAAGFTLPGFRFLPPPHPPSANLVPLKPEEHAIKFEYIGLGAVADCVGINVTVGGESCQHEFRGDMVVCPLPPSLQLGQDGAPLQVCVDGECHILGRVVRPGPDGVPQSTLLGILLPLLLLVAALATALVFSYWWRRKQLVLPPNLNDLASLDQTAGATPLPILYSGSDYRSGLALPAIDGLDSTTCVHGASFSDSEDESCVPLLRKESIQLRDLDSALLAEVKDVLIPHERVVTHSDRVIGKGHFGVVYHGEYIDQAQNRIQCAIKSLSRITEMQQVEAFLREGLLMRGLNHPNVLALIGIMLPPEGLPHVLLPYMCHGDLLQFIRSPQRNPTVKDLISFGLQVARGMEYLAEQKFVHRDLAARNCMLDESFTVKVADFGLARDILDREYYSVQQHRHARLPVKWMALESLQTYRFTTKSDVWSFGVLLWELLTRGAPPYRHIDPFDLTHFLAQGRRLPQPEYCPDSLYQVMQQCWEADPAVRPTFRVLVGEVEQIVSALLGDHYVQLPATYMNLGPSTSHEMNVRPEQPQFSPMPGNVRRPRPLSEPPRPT
Sequence of IGF1R (P08069 31-1367): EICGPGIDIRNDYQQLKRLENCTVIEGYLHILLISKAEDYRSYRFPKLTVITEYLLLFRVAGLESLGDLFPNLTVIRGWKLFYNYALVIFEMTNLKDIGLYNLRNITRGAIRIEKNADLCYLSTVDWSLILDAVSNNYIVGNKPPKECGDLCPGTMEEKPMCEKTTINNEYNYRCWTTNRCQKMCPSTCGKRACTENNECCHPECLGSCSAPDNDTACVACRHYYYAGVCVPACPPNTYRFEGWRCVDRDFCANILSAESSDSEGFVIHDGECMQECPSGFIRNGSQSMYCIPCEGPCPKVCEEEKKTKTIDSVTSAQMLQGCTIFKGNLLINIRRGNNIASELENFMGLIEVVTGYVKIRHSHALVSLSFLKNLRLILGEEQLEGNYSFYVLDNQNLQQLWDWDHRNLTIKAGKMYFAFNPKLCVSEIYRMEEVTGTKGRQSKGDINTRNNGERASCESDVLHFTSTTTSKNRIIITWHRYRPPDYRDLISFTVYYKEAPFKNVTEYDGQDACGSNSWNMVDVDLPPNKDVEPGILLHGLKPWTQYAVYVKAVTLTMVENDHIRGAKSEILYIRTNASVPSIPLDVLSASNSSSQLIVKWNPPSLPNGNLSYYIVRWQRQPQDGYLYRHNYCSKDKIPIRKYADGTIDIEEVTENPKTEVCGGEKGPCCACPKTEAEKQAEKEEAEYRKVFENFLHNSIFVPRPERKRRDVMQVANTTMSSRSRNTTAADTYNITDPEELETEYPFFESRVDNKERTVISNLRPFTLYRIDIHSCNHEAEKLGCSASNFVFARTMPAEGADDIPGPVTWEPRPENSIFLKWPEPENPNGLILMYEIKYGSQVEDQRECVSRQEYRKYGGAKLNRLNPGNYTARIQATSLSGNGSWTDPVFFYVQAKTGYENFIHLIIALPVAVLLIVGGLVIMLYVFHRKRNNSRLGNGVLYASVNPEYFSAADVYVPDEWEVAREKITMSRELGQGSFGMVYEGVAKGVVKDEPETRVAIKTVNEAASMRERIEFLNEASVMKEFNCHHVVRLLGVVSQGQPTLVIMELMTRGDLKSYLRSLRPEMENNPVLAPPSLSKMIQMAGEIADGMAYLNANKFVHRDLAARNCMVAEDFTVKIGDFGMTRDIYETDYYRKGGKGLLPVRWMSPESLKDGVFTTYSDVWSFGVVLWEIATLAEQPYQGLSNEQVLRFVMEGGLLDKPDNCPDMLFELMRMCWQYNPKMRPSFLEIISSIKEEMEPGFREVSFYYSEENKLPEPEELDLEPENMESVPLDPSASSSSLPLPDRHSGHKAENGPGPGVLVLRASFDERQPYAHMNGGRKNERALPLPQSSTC
Sequence of ABL1 (P00519 whole entry): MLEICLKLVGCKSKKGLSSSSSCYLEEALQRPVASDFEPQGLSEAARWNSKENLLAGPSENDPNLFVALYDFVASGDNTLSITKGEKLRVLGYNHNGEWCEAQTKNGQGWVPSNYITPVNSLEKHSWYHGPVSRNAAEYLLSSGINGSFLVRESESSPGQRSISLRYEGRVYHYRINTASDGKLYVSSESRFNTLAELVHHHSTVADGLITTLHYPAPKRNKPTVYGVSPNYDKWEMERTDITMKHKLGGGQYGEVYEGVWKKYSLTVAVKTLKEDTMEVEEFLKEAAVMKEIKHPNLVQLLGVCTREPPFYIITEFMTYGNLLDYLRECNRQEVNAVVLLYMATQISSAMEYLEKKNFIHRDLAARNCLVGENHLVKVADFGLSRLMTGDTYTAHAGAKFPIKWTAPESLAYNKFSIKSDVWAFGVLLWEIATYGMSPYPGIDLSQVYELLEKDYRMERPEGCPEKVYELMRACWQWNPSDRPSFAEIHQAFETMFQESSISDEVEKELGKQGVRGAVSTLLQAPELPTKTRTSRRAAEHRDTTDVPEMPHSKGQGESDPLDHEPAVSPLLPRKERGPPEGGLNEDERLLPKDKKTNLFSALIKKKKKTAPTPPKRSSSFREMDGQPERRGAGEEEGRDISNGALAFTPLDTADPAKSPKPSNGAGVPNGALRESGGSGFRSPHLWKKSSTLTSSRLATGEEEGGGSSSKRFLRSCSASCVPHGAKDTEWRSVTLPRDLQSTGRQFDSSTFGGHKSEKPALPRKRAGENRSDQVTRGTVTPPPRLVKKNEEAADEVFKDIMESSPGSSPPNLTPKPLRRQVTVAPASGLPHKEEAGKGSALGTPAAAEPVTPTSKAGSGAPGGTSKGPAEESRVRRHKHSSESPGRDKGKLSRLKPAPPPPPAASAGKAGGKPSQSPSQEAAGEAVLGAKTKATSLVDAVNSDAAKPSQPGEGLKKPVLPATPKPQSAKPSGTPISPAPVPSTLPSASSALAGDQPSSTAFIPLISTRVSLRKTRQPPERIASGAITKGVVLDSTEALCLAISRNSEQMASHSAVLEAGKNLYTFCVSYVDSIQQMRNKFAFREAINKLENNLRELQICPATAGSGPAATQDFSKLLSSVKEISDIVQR
Sequence of ERBB2 (HER2) (P04626 23-1255): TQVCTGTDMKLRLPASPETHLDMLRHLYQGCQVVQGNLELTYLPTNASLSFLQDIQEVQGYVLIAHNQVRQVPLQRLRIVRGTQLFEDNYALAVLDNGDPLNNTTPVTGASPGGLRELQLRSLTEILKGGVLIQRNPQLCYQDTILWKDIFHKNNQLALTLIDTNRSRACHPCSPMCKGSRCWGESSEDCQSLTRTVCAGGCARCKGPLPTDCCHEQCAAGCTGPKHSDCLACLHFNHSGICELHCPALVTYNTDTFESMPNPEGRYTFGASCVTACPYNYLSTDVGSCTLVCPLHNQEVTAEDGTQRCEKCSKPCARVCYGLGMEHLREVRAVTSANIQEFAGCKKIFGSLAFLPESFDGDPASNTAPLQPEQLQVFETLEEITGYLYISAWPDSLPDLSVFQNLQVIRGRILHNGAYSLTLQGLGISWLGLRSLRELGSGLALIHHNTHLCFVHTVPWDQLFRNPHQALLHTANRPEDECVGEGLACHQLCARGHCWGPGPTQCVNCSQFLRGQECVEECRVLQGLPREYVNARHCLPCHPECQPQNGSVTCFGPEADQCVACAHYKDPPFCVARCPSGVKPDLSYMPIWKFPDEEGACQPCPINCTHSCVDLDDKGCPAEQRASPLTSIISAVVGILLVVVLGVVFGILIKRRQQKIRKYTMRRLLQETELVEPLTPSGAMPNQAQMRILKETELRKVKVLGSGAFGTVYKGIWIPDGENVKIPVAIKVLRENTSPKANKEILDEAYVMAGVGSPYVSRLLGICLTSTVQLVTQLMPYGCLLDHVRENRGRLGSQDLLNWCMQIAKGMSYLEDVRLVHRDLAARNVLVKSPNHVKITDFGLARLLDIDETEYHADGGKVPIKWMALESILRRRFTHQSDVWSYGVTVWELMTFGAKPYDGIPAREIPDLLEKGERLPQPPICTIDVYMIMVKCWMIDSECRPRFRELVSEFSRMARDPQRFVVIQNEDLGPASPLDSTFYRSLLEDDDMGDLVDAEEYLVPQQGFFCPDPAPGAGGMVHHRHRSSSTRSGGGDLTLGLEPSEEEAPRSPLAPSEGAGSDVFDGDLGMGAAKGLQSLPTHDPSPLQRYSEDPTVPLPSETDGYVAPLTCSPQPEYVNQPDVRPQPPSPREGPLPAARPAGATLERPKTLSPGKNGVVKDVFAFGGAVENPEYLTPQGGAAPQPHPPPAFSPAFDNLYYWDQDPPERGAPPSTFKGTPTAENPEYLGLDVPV

Regarding `C/C1=C\[C@H](OC(=O)Nc2cc(C(F)(F)F)cc(C(F)(F)F)c2)C[C@](C)(O)/C=C/[C@H](C(C)C)CC/C(C)=C/CC1` [Compound 20, 6-O-[(N-(3,5-bis-(trifluoromethyl)phenyl)carbamoyl)]-(1S,2E,4S,7E,11E)-2,7,11-cembratriene-4,6-diol], the “LDH release (necrosis marker)” value in the data set on MDA-MB-231 cells is listed as “minimal”. Further, the “cellular death at effective doses” value in [1] is on record as “didn’t induce a significant cellular death”. Also, the inhibition at 10 µM is 30 to 35% on IGF1R, 23% at ERBB2 (HER2), 30 to 35% on MST1R (RON) and 30 to 35% on ABL1. Also, the “effect on p-Met (phosphorylated c-Met) level” value in data set [2] is given as “significant concentration-dependent downregulation”. For the same molecule, the “level of p-c-Met in excised tumors” value in data set [3] is reported as “significant decrease”. Also, the “average body weight difference between treatment and vehicle groups” value in data set [4] was “non-significant”. Further, the “levels of p-Akt, p-mTOR and p-FAK” value in [5] is “significant reductions”. Besides, in [5], the paxillin phosphorylation result is recorded as “phosphorylation reduction”. In addition, in [5] (compared to untreated cells), the p-MAPK level entry is “dose-dependent downregulation”.

Usually inhibition stands for the drop in the measured response relative to a control, in per cent.

The record behind these values is article PMC5079820 (Bioorganic & medicinal chemistry, 2016).
